Experimental data: ChEMBL document CHEMBL1157704, “Potent activity against K562 cells by polyamide-seco-CBI conjugates targeting histone H4 genes” (Bioorg Med Chem, 2010)
Calls of active or inactive are those of the source.

Tests used:
[1] = test system: histone H4c gene fragment DNA (human); assay: Binding affinity to 5'-ACGCCA-3' sequence of 223 bp human histone H4c gene fragment DNA assessed as DNA alkylating activity at 5 to 100 nM after 15 hrs by PAGE
K562 [2] = assay: Effect on FLJ21767 gene expression in human K562 cells assessed as change in mRNA transcript expression at 10 nM after 48 hrs by DNA microarray analysis relative to control; format: functional
Summary of the method: (§1)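 Transcripts were profiled on Affymetrix GeneChip Human Gene 1.0 ST arrays in K562 cells treated at 10 nM. Treated cells were collected at 6, 12, 24 and 48 h; untreated controls were collected at 48 h. Transcripts changed at least twofold versus control were scored.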

K562 [3] = assay: Effect on TCN1 gene expression in human K562 cells assessed as change in mRNA transcript expression at 10 nM after 48 hrs by DNA microarray analysis relative to control; format: functional
Summary of the method: (§2)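 K562 CML cells (b3a2 Bcr-Abl) in standard ATCC-recommended culture, exposed once to 10 nM conjugate and harvested at 48 h. Untreated controls were also collected at 48 h. Transcripts were profiled on Human Gene 1.0 ST whole-genome oligonucleotide arrays, and each treated level was expressed relative to the untreated control, with a cutoff of at least twofold change.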

K562 [4] = assay: Cell cycle arrest in human K562 cells assessed as increase in accumulation at G2/M phase at 125 to 250 nM after 48 hrs propidium iodide staining-based FACS analysis; format: functional
Summary of the method: (§3)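 K562 cells, from ATCC and kept under ATCC-recommended conditions, were treated for 48 h and pelleted at 200g for 5 min. They were resuspended in PBS, fixed with prechilled 70% ethanol and stained with propidium iodide at 50 µg/mL. DNA content was read by flow cytometry to assign the G0–G1, S and G2–M fractions; sub-2C DNA content was taken as apoptosis.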

K562 [5] = assay: Effect on EXOC6B gene expression in human K562 cells assessed as change in mRNA transcript expression at 10 nM after 48 hrs by DNA microarray analysis relative to control; format: functional
Summary of the method: as §1

K562 [6] = assay: Effect on HIST1H2AH gene expression in human K562 cells assessed as change in mRNA transcript expression at 10 nM after 48 hrs by DNA microarray analysis relative to control; format: functional
Summary of the method: as §1

K562 [7] = assay: Effect on NTS gene expression in human K562 cells assessed as change in mRNA transcript expression at 10 nM after 48 hrs by DNA microarray analysis relative to control; format: functional
Summary of the method: as §2

K562 [8] = assay: Effect on UBE2W gene expression in human K562 cells assessed as change in mRNA transcript expression at 10 nM after 48 hrs by DNA microarray analysis relative to control; format: functional
Summary of the method: (§4)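 K562 CML cells (b3a2 Bcr-Abl) kept under standard culture conditions were exposed to 10 nM conjugate and harvested at 6, 12, 24 and 48 h. Untreated controls were harvested at 48 h. Whole-transcript oligonucleotide microarray profiling was done, and changes of at least twofold versus control were scored.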

K562 [9] = assay: Effect on AMN1 gene expression in human K562 cells assessed as change in mRNA transcript expression at 10 nM after 48 hrs by DNA microarray analysis relative to control; format: functional
Summary of the method: as §1

K562 [10] = assay: Effect on HIST1H4B gene expression in human K562 cells assessed as down-regulation of mRNA transcript expression at 10 nM after 48 hrs by DNA microarray analysis relative to control; format: functional
Summary of the method: as §1

K562 [11] = assay: Effect on NET1 gene expression in human K562 cells assessed as change in mRNA transcript expression at 10 nM after 48 hrs by DNA microarray analysis relative to control; format: functional
Summary of the method: as §2

K562 [12] = assay: Effect on HIST1H4H gene expression in human K562 cells assessed as down-regulation of mRNA transcript expression at 10 nM after 48 hrs by DNA microarray analysis relative to control; format: functional
Summary of the method: as §2

K562 [13] = assay: Effect on INPP5D gene expression in human K562 cells assessed as change in mRNA transcript expression at 10 nM after 48 hrs by DNA microarray analysis relative to control; format: functional
Summary of the method: as §2

K562 [14] = assay: Effect on PLA2G6 gene expression in human K562 cells assessed as change in mRNA transcript expression at 10 nM after 48 hrs by DNA microarray analysis relative to control; format: functional
Summary of the method: as §2

K562 [15] = assay: Effect on RNU5F gene expression in human K562 cells assessed as change in mRNA transcript expression at 10 nM after 48 hrs by DNA microarray analysis relative to control; format: functional
Summary of the method: as §2

K562 [16] = assay: Effect on TOMM22 gene expression in human K562 cells assessed as change in mRNA transcript expression at 10 nM after 48 hrs by DNA microarray analysis relative to control; format: functional
Summary of the method: as §4

K562 [17] = assay: Effect on ITGB3 gene expression in human K562 cells assessed as change in mRNA transcript expression at 10 nM after 48 hrs by DNA microarray analysis relative to control; format: functional
Summary of the method: as §2

K562 [18] = assay: Effect on HIST1H2A gene expression in human K562 cells assessed as change in mRNA transcript expression at 10 nM after 48 hrs by DNA microarray analysis relative to control; format: functional
Summary of the method: as §1

K562 [19] = assay: Effect on ANKRD20B gene expression in human K562 cells assessed as change in mRNA transcript expression at 10 nM after 48 hrs by DNA microarray analysis relative to control; format: functional
Summary of the method: as §1

K562 [20] = assay: Effect on CLGN gene expression in human K562 cells assessed as change in mRNA transcript expression at 10 nM after 48 hrs by DNA microarray analysis relative to control; format: functional
Summary of the method: as §1

K562 [21] = assay: Effect on HIST1H1C gene expression in human K562 cells assessed as change in mRNA transcript expression at 10 nM after 48 hrs by DNA microarray analysis relative to control; format: functional
Summary of the method: as §1

K562 [22] = assay: Effect on CREB3L1 gene expression in human K562 cells assessed as change in mRNA transcript expression at 10 nM after 48 hrs by DNA microarray analysis relative to control; format: functional
Summary of the method: as §1

K562 [23] = assay: Effect on SNORD80 gene expression in human K562 cells assessed as change in mRNA transcript expression at 10 nM after 48 hrs by DNA microarray analysis relative to control; format: functional
Summary of the method: as §2

K562 [24] = assay: Effect on HIST1H1D gene expression in human K562 cells assessed as change in mRNA transcript expression at 10 nM after 48 hrs by DNA microarray analysis relative to control; format: functional
Summary of the method: as §1

K562 [25] = assay: Induction of apoptosis in human K562 cells assessed as late apoptotic cells at 250 nM after 48 hrs by annexin-V FITC and propidium iodide staining-based FACS analysis; format: functional
Summary of the method: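 Treated K562 cells […] stained with Annexin V-FITC/propidium iodide. Apoptosis was scored by two-dimensional flow cytometry at a core FACS facility.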

K562 [26] = assay: Effect on PYROXD1 gene expression in human K562 cells assessed as change in mRNA transcript expression at 10 nM after 48 hrs by DNA microarray analysis relative to control; format: functional
Summary of the method: as §2

K562 [27] = assay: Cell cycle arrest in human K562 cells assessed as decrease in accumulation at G1 phase at 125 to 250 nM after 48 hrs propidium iodide staining-based FACS analysis; format: functional
Summary of the method: as §3

SMILES: CC(=O)Nc1cn(C)c(C(=O)Nc2cn(C)c(C(=O)NCCC(=O)Nc3cn(C)c(C(=O)NCCCC(=O)Nc4cc(C(=O)Nc5cn(C)c(C(=O)Nc6ccc7[nH]c(C(=O)N8CC(CCl)c9c8cc(O)c8ccccc98)cc7c6)n5)n(C)c4)n3)n2)n1 (configuration not stated)
- Activity [1]: Active
- fold change (FC) (K562 [2]): >=2
- fold change (FC) (K562 [3]): >=2
- Activity (K562 [4]): Active
- fold change (FC) (K562 [5]): >=2
- fold change (FC) (K562 [6]): >=2
- fold change (FC) (K562 [7]): >=2
- fold change (FC) (K562 [8]): >=2
- fold change (FC) (K562 [9]): >=2
- fold change (FC) (K562 [10]): 3.91
- fold change (FC) (K562 [11]): >=2
- fold change (FC) (K562 [12]): 2.11
- fold change (FC) (K562 [13]): >=2
- fold change (FC) (K562 [14]): >=2
- fold change (FC) (K562 [15]): >=2
- fold change (FC) (K562 [16]): >=2
- fold change (FC) (K562 [17]): >=2
- fold change (FC) (K562 [18]): >=2
- fold change (FC) (K562 [19]): >=2
- fold change (FC) (K562 [20]): >=2
- fold change (FC) (K562 [21]): >=2
- fold change (FC) (K562 [22]): >=2
- fold change (FC) (K562 [23]): >=2
- fold change (FC) (K562 [24]): >=2
- Activity (K562 [25]): 8.53%
- fold change (FC) (K562 [26]): >=2
- Activity (K562 [27]): Active
